These results are taken from ChEMBL document CHEMBL3272272, “Photoaffinity labeling of the angiotensin II receptor. 1. Synthesis and biological activities of the labeling peptides” (J Med Chem, 1978).

Non-standard residues stand in square brackets, D forms with d. Residues, ends and D or L forms follow the SMILES beside them. Phe(4-NO2) = N[C@@H](Cc1ccc([N+](=O)[O-])cc1)C(=O)O; Phe(3,5-I2,4-NH2) = Nc1c(I)cc(C[C@H](N)C(=O)O)cc1I; Phe(4-N3) = [N-]=[N+]=Nc1ccc(C[C@H](N)C(=O)O)cc1; Phe(4-N2+) = N#[N+]c1ccc(C[C@H](N)C(=O)O)cc1; Phe(4-NH2) = Nc1ccc(C[C@H](N)C(=O)O)cc1; Sar = CNCC(=O)O

Test [1] is filed under the species Oryctolagus cuniculus. Briefly: Relative binding affinity at rabbit angiotensin […] receptor in aorta strips under exclusion of long wavelength UV light relative to control. Type of test: tissue-based.
For test [2], the species on record is Oryctolagus cuniculus. Briefly: Intrinsic activity at rabbit angiotensin […] receptor in aorta strips under exclusion of long wavelength UV light. The format is tissue-based. The essentials: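 Intrinsic activity (αE) was determined with the rabbit aorta bioassay.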
Test [3] is filed under the species Oryctolagus cuniculus. Briefly: Agonist activity at rabbit angiotensin […] receptor in aorta strips assessed as peptide concentration required to produce 50% maximal response under exclusion of long wavelength UV light. In outline: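 Rabbit aorta contractile bioassay. […]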

Test [4] is described as follows: Antagonist activity at rabbit angiotensin […] receptor in aorta strips under exclusion of long wavelength UV light. Type of test: tissue-based. The conditions noted are these: Oryctolagus cuniculus, read-out: pA2 (converted).

As to `CNCC(=O)N[C@@H](CCCNC(=N)N)C(=O)N[C@H](C(=O)N[C@@H](Cc1ccc([N+](=O)[O-])cc1)C(=O)N[C@H](C(=O)N[C@@H](Cc1cnc[nH]1)C(=O)N1CCC[C@H]1C(=O)N[C@@H](Cc1ccccc1)C(=O)O)C(C)C)C(C)C` (H-[Sar]RV[Phe(4-NO2)]VHPF-OH), the RBA in the test listed under Oryctolagus cuniculus [1] was 0%. Further, the Intrinsic activity in the test listed under Oryctolagus cuniculus [2] was found to be 0.
In the test filed under Oryctolagus cuniculus [1], `CNCC(=O)N[C@@H](CCCNC(=N)N)C(=O)N[C@H](C(=O)N[C@@H](Cc1ccc(N=[N+]=[N-])cc1)C(=O)N[C@H](C(=O)N[C@@H](Cc1cnc[nH]1)C(=O)N1CCC[C@H]1C(=O)N[C@@H](Cc1ccc(N=[N+]=[N-])cc1)C(=O)O)C(C)C)C(C)C` (H-[Sar]RV[Phe(4-N3)]VHP[Phe(4-N3)]-OH) came in with an RBA of 0.07%. In the test filed under Oryctolagus cuniculus [3], the pD2 is 6.12. Further, the Intrinsic activity in the test filed under Oryctolagus cuniculus [2] was 0.8.
Take `CNCC(=O)N[C@@H](CCCNC(=N)N)C(=O)N[C@H](C(=O)N[C@@H](Cc1ccc(O)cc1)C(=O)N[C@H](C(=O)N[C@@H](Cc1cnc[nH]1)C(=O)N1CCC[C@H]1C(=O)N[C@@H](Cc1ccc([N+](=O)[O-])cc1)C(=O)O)C(C)C)C(C)C`: the RBA in the test listed under Oryctolagus cuniculus [1] was found to be 69%. Also, in test [4], the Kb is 0.372 nM. In the test listed under Oryctolagus cuniculus [3], the pD2 amounted to 9.07. Also, the Intrinsic activity in the test filed under Oryctolagus cuniculus [2] was found to be 0.46.
For `CNCC(=O)N[C@@H](CCCNC(=N)N)C(=O)N[C@H](C(=O)N[C@@H](Cc1ccc([N+](=O)[O-])cc1)C(=O)N[C@H](C(=O)N[C@@H](Cc1cnc[nH]1)C(=O)N1CCC[C@H]1C(=O)N[C@@H](Cc1ccc([N+](=O)[O-])cc1)C(=O)O)C(C)C)C(C)C` (H-[Sar]RV[Phe(4-NO2)]VHP[Phe(4-NO2)]-OH), in that order: 0.06%, 759 nM, 6.02 and 0.5.
For the molecule `CNCC(=O)N[C@@H](CCCNC(=N)N)C(=O)N[C@H](C(=O)N[C@@H](Cc1cc(I)c(N)c(I)c1)C(=O)N[C@H](C(=O)N[C@@H](Cc1cnc[nH]1)C(=O)N1CCC[C@H]1C(=O)N[C@@H](Cc1ccccc1)C(=O)O)C(C)C)C(C)C` (H-[Sar]RV[Phe(3,5-I2,4-NH2)]VHPF-OH), the RBA in the test filed under Oryctolagus cuniculus [1] is 2.7%. The pD2 in the test listed under Oryctolagus cuniculus [3] came to 7.68. The same molecule registered an Intrinsic activity in the test listed under Oryctolagus cuniculus [2] of 1.
For `CNCC(=O)N[C@@H](CCCNC(=N)N)C(=O)N[C@H](C(=O)N[C@@H](Cc1ccc([N+]#N)cc1)C(=O)N[C@H](C(=O)N[C@@H](Cc1cnc[nH]1)C(=O)N1CCC[C@H]1C(=O)N[C@@H](Cc1ccccc1)C(=O)O)C(C)C)C(C)C` (H-[Sar]RV[Phe(4-N2+)]VHPF-OH), in that order: 0.66%, 7.05 and 1.
For `CNCC(=O)N[C@@H](CCCNC(=N)N)C(=O)N[C@H](C(=O)N[C@@H](Cc1ccc(N=[N+]=[N-])cc1)C(=O)N[C@H](C(=O)N[C@@H](Cc1cnc[nH]1)C(=O)N1CCC[C@H]1C(=O)N[C@@H](Cc1ccccc1)C(=O)O)C(C)C)C(C)C` (H-[Sar]RV[Phe(4-N3)]VHPF-OH), in that order: 0.26%, 6.65 and 0.75.
For `CNCC(=O)N[C@@H](CCCNC(=N)N)C(=O)N[C@H](C(=O)N[C@@H](Cc1ccc(O)cc1)C(=O)N[C@H](C(=O)N[C@@H](Cc1cnc[nH]1)C(=O)N1CCC[C@H]1C(=O)N[C@@H](Cc1ccc(N)cc1)C(=O)O)C(C)C)C(C)C` the same measures were 37%, 8.8 and 1.
`CNCC(=O)N[C@@H](CCCNC(=N)N)C(=O)N[C@H](C(=O)N[C@@H](Cc1ccc(N)cc1)C(=O)N[C@H](C(=O)N[C@@H](Cc1cnc[nH]1)C(=O)N1CCC[C@H]1C(=O)N[C@@H](Cc1ccc(N)cc1)C(=O)O)C(C)C)C(C)C` (H-[Sar]RV[Phe(4-NH2)]VHP[Phe(4-NH2)]-OH) showed an RBA in the test filed under Oryctolagus cuniculus [1] of 8.7%. In the test filed under Oryctolagus cuniculus [3], the pD2 turned out to be 8.17. Also, the Intrinsic activity in the test filed under Oryctolagus cuniculus [2] amounted to 1.
In the case of `CNCC(=O)N[C@@H](CCCNC(=N)N)C(=O)N[C@H](C(=O)N[C@@H](Cc1ccc(O)cc1)C(=O)N[C@H](C(=O)N[C@@H](Cc1cnc[nH]1)C(=O)N1CCC[C@H]1C(=O)N[C@@H](Cc1ccc([N+]#N)cc1)C(=O)O)C(C)C)C(C)C`, in the test filed under Oryctolagus cuniculus [1], the RBA amounted to 13%. The pD2 in the test listed under Oryctolagus cuniculus [3] amounted to 8.33. The Intrinsic activity in the test listed under Oryctolagus cuniculus [2] came to 1.
As for `CNCC(=O)N[C@@H](CCCNC(=N)N)C(=O)N[C@H](C(=O)N[C@@H](Cc1ccc(O)cc1)C(=O)N[C@H](C(=O)N[C@@H](Cc1cnc[nH]1)C(=O)N1CCC[C@H]1C(=O)N[C@@H](Cc1ccccc1)C(=O)O)C(C)C)C(C)C` (H-[Sar]RVYVHPF-OH), the pD2 in the test listed under Oryctolagus cuniculus [3] worked out at 9.23. Further, the Intrinsic activity in the test listed under Oryctolagus cuniculus [2] is 1.
`CNCC(=O)N[C@@H](CCCNC(=N)N)C(=O)N[C@H](C(=O)N[C@@H](Cc1ccc(O)cc1)C(=O)N[C@H](C(=O)N[C@@H](Cc1cnc[nH]1)C(=O)N1CCC[C@H]1C(=O)N[C@@H](Cc1cc(I)c(N)c(I)c1)C(=O)O)C(C)C)C(C)C` gave an RBA in the test listed under Oryctolagus cuniculus [1] of 118%. The Kb in test [4] is 0.501 nM. This molecule also gave an Intrinsic activity in the test filed under Oryctolagus cuniculus [2] of 0.
Regarding `CNCC(=O)N[C@@H](CCCNC(=N)N)C(=O)N[C@H](C(=O)N[C@@H](Cc1ccc(O)cc1)C(=O)N[C@H](C(=O)N[C@@H](Cc1cnc[nH]1)C(=O)N1CCC[C@H]1C(=O)N[C@@H](Cc1ccc(N=[N+]=[N-])cc1)C(=O)O)C(C)C)C(C)C`, in the test listed under Oryctolagus cuniculus [1], the RBA turned out to be 31%. Besides, in the test listed under Oryctolagus cuniculus [3], the pD2 turned out to be 8.72. Further, the Intrinsic activity in the test filed under Oryctolagus cuniculus [2] turned out to be 1.
For `CNCC(=O)N[C@@H](CCCNC(=N)N)C(=O)N[C@H](C(=O)N[C@@H](Cc1ccc(N)cc1)C(=O)N[C@H](C(=O)N[C@@H](Cc1cnc[nH]1)C(=O)N1CCC[C@H]1C(=O)N[C@@H](Cc1ccccc1)C(=O)O)C(C)C)C(C)C` (H-[Sar]RV[Phe(4-NH2)]VHPF-OH) the same measures were 15%, 8.41 and 1.
For `CNCC(=O)N[C@@H](CCCNC(=N)N)C(=O)N[C@H](C(=O)N[C@@H](Cc1ccc([N+]#N)cc1)C(=O)N[C@H](C(=O)N[C@@H](Cc1cnc[nH]1)C(=O)N1CCC[C@H]1C(=O)N[C@@H](Cc1ccc([N+]#N)cc1)C(=O)O)C(C)C)C(C)C` (H-[Sar]RV[Phe(4-N2+)]VHP[Phe(4-N2+)]-OH), in that order: 1.3%, 7.36 and 1.
